Laboratory results published in ChEMBL document CHEMBL1154428, “Cloning, nucleotide sequencing, and analysis of the AcrAB-TolC efflux pump of Enterobacter cloacae and determination of its involvement in antibiotic resistance in a clinical isolate” (2007).
≈ marks a conversion by molar mass, not a printed value.

Assays:
[1] = system: Enterobacter cloacae; assay: Antibacterial activity against drug-resistant AcrAB-TolC efflux pump deficient Enterobacter cloacae EcdeltaacrA isolate expressing pAP3 plasmid containing Enterobacter aerogenes acrR gene by Etest; type: functional
[2] = system: Enterobacter cloacae; assay: Antibacterial activity against drug-resistant AcrAB-TolC efflux pump deficient Enterobacter cloacae EcdeltaacrA isolate in presence of 20 ug/ml efflux pump inhibitor Phe-Arg-beta-naphthylamide by Etest; type: functional
[3] = system: Enterobacter cloacae; assay: Antibacterial activity against drug-resistant AcrAB-TolC efflux pump deficient Enterobacter cloacae EcdeltaacrA isolate expressing pBGS18 plasmid by Etest; type: functional
[4] = system: Enterobacter cloacae; assay: Antibacterial activity against drug-resistant AcrAB-TolC efflux pump deficient Enterobacter cloacae EcdeltaacrA isolate expressing pACYC184 plasmid by Etest; type: functional
[5] = system: Enterobacter cloacae; assay: Antibacterial activity against drug-resistant Enterobacter cloacae EcDC64 isolate expressing AcrAB-TolC efflux pump in presence of 20 ug/ml efflux pump inhibitor Phe-Arg-beta-naphthylamide by Etest
[6] = system: Enterobacter cloacae; assay: Antibacterial activity against drug-resistant AcrAB-TolC efflux pump deficient Enterobacter cloacae EcdeltaacrA isolate expressing pAP2 plasmid containing Enterobacter cloacae acrA gene by Etest; type: functional
[7] = system: Enterobacter cloacae; assay: Antibacterial activity against drug-resistant AcrAB-TolC efflux pump deficient Enterobacter cloacae EcdeltaacrA isolate by Etest; type: functional
[8] = system: Enterobacter cloacae; assay: Antibacterial activity against drug-resistant Enterobacter cloacae EcDC64 isolate expressing AcrAB-TolC efflux pump by Etest; type: functional
[9] = system: Enterobacter cloacae; assay: Antibacterial activity against drug-resistant AcrAB-TolC efflux pump deficient Enterobacter cloacae EcdeltaacrA isolate by standard disk diffusion method; type: functional
In short: (§1)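 Standard disk diffusion on Mueller-Hinton agar with telithromycin, fusidic acid, novobiocin, nalidixic acid, rifampin and norfloxacin disks. The read-out is the inhibition zone diameter in mm. The acrA-deleted strain was complemented with acrA on pAP-2, and pACYC184 served as the empty vector.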

[10] = system: Enterobacter cloacae; assay: Antibacterial activity against drug-resistant AcrAB-TolC efflux pump deficient Enterobacter cloacae EcdeltaacrA isolate in presence of 20 ug/ml efflux pump inhibitor Phe-Arg-beta-naphthylamide by standard disk diffusion method; type: functional; in short: as §1
[11] = system: Enterobacter cloacae; assay: Antibacterial activity against drug-resistant Enterobacter cloacae EcDC64 isolate expressing pAP3 plasmid containing Enterobacter aerogenes acrR gene by standard disk diffusion method
[12] = system: Enterobacter cloacae; assay: Antibacterial activity against drug-resistant AcrAB-TolC efflux pump deficient Enterobacter cloacae EcdeltaacrA isolate expressing pACYC184 plasmid by standard disk diffusion method; type: functional; in short: as §1
[13] = system: Enterobacter cloacae; assay: Antibacterial activity against drug-resistant Enterobacter cloacae EcDC64 isolate expressing AcrAB-TolC efflux pump by standard disk diffusion method; type: functional; in short: as §1
[14] = system: Enterobacter cloacae; assay: Antibacterial activity against drug-resistant Enterobacter cloacae EcDC64 isolate expressing AcrAB-TolC efflux pump in presence of 20 ug/ml efflux pump inhibitor Phe-Arg-beta-naphthylamide by standard disk diffusion method; type: functional; in short: as §1
[15] = system: Enterobacter cloacae; assay: Antibacterial activity against drug-resistant AcrAB-TolC efflux pump deficient Enterobacter cloacae EcdeltaacrA isolate expressing pAP2 plasmid containing Enterobacter cloacae acrA gene by standard disk diffusion method; type: functional; in short: as §1
[16] = system: Enterobacter cloacae; assay: Antibacterial activity against drug-resistant Enterobacter cloacae EcDC64 isolate expressing pBGS18 plasmid by standard disk diffusion method

Row | Structure (SMILES) | MIC [1] | MIC [2] | MIC [3] | MIC [4] | MIC [5] | MIC [6] | MIC [7] | MIC [8] | inhibition zone (IZ) [9] | inhibition zone (IZ) [10] | inhibition zone (IZ) [11] | inhibition zone (IZ) [12] | inhibition zone (IZ) [13] | inhibition zone (IZ) [14] | inhibition zone (IZ) [15] | inhibition zone (IZ) [16]
1 | CO/N=C(\C(=O)N[C@@H]1C(=O)N2C(C(=O)O)=C(COC(C)=O)CS[C@H]12)c1csc(N)n1 [CEFOTAXIME] | > 256 µg/mL | 8 µg/mL | > 256 µg/mL | > 256 µg/mL | > 256 µg/mL | > 256 µg/mL | > 256 µg/mL | > 256 µg/mL | – | – | – | – | – | – | – | –
2 | CC[C@H]1OC(=O)[C@H](C)[C@@H](O[C@H]2C[C@@](C)(OC)[C@@H](O)[C@H](C)O2)[C@H](C)[C@@H](O[C@@H]2O[C@H](C)C[C@H](N(C)C)[C@H]2O)[C@](C)(O)C[C@@H](C)C(=O)[C@H](C)[C@@H](O)[C@]1(C)O [ERYTHROMYCIN] | 48 µg/mL (≈ 65.4 µM) | 0.094 µg/mL | > 256 µg/mL | 16 µg/mL (≈ 21.8 µM) | 1 µg/mL | 128 µg/mL (≈ 174 µM) | 12 µg/mL (≈ 16.4 µM) | > 256 µg/mL | – | – | – | – | – | – | – | –
3 | CCn1cc(C(=O)O)c(=O)c2cc(F)c(N3CCNCC3)cc21 [NORFLOXACIN] | – | – | – | – | – | – | – | – | 40 mm | 42 mm | 35 mm | 38 mm | 26 mm | 40 mm | 24 mm | 27 mm
4 | CO[C@H]1/C=C/O[C@@]2(C)Oc3c(C)c(O)c4c(O)c(c(/C=N/N5CCN(C)CC5)c(O)c4c3C2=O)NC(=O)/C(C)=C\C=C\[C@H](C)[C@H](O)[C@@H](C)[C@@H](O)[C@@H](C)[C@H](OC(C)=O)[C@@H]1C [RIFAMPIN] | – | – | – | – | – | – | – | – | 13 mm | 28 mm | 10 mm | 8 mm | 0 mm | 26 mm | 0 mm | 10 mm
5 | NC[C@H]1O[C@H](O[C@H]2[C@H](O)[C@@H](O[C@H]3O[C@H](CO)[C@@H](O)[C@H](N)[C@H]3O)[C@H](N)C[C@@H]2N)[C@H](N)C[C@@H]1O [TOBRAMYCIN] | 0.38 µg/mL (≈ 0.813 µM) | 0.047 µg/mL | 1 µg/mL (≈ 2.14 µM) | 0.25 µg/mL (≈ 0.535 µM) | 0.5 µg/mL | 1.5 µg/mL (≈ 3.21 µM) | 0.125 µg/mL (≈ 0.267 µM) | 1.5 µg/mL (≈ 3.21 µM) | – | – | – | – | – | – | – | –
6 | CN(C)c1cc(NC(=O)CNC(C)(C)C)c(O)c2c1C[C@H]1C[C@H]3[C@H](N(C)C)C(O)=C(C(N)=O)C(=O)[C@@]3(O)C(O)=C1C2=O [TIGECYCLINE] | 0.19 µg/mL (≈ 0.324 µM) | 0.064 µg/mL | 0.38 µg/mL (≈ 0.649 µM) | 0.5 µg/mL (≈ 0.854 µM) | 0.125 µg/mL | 0.75 µg/mL (≈ 1.28 µM) | 0.125 µg/mL (≈ 0.213 µM) | 0.75 µg/mL (≈ 1.28 µM) | – | – | – | – | – | – | – | –
7 | O=C(N[C@H](CO)[C@H](O)c1ccc([N+](=O)[O-])cc1)C(Cl)Cl [CHLORAMPHENICOL] | 1 µg/mL (≈ 3.09 µM) | 0.047 µg/mL | 8 µg/mL (≈ 24.8 µM) | > 256 µg/mL | 0.25 µg/mL | > 256 µg/mL | 0.5 µg/mL (≈ 1.55 µM) | 8 µg/mL (≈ 24.8 µM) | – | – | – | – | – | – | – | –
8 | CCC[C@@H]1C[C@@H](C(=O)N[C@@H]([C@H]2O[C@H](SC)[C@H](O)[C@@H](O)[C@H]2O)[C@H](C)Cl)N(C)C1 [CLINDAMYCIN] | 32 µg/mL (≈ 75.3 µM) | 1 µg/mL | > 256 µg/mL | 4 µg/mL (≈ 9.41 µM) | 6 µg/mL | > 256 µg/mL | 2 µg/mL (≈ 4.71 µM) | > 256 µg/mL | – | – | – | – | – | – | – | –
9 | CC(=O)NC[C@H]1CN(c2ccc(N3CCOCC3)c(F)c2)C(=O)O1 [LINEZOLID] | > 256 µg/mL | 0.5 µg/mL | > 256 µg/mL | 4 µg/mL (≈ 11.9 µM) | 4 µg/mL | > 256 µg/mL | 8 µg/mL (≈ 23.7 µM) | > 256 µg/mL | – | – | – | – | – | – | – | –
10 | CC(C)(O/N=C(\C(=O)N[C@@H]1C(=O)N2C(C(=O)[O-])=C(C[n+]3ccccc3)CS[C@H]12)c1csc(N)n1)C(=O)O [CEFTAZIDIME] | > 256 µg/mL | 16 µg/mL | > 256 µg/mL | > 256 µg/mL | > 256 µg/mL | > 256 µg/mL | > 256 µg/mL | > 256 µg/mL | – | – | – | – | – | – | – | –
11 | CC[C@H]1OC(=O)[C@H](C)C(=O)[C@H](C)[C@@H](O[C@@H]2O[C@H](C)C[C@H](N(C)C)[C@H]2O)[C@](C)(OC)C[C@@H](C)C(=O)[C@H](C)[C@H]2N(CCCCn3cnc(-c4cccnc4)c3)C(=O)O[C@]12C [TELITHROMYCIN] | – | – | – | – | – | – | – | – | 19 mm | 34 mm | 12 mm | 18 mm | 9 mm | 32 mm | 13 mm | 10 mm
12 | CC(=O)OCC1=C(C(=O)O)N2C(=O)[C@@H](NC(=O)Cc3cccs3)[C@H]2SC1 [CEPHALOTHIN] | > 256 µg/mL | > 256 µg/mL | > 256 µg/mL | > 256 µg/mL | > 256 µg/mL | > 256 µg/mL | > 256 µg/mL | > 256 µg/mL | – | – | – | – | – | – | – | –
13 | Cc1onc(-c2ccccc2)c1C(=O)N[C@@H]1C(=O)N2[C@@H]1SC(C)(C)[C@@H]2C(=O)O [OXACILLIN] | > 256 µg/mL | 4 µg/mL | > 256 µg/mL | > 256 µg/mL | 48 µg/mL | > 256 µg/mL | 96 µg/mL (≈ 239 µM) | > 256 µg/mL | – | – | – | – | – | – | – | –
14 | CO[C@@H]1[C@@H](OC(N)=O)[C@@H](O)[C@H](Oc2ccc3c(O)c(NC(=O)c4ccc(O)c(CC=C(C)C)c4)c(=O)oc3c2C)OC1(C)C [NOVOBIOCIN] | – | – | – | – | – | – | – | – | 16 mm | 22 mm | 0 mm | 14 mm | 0 mm | 20 mm | 0 mm | 0 mm
15 | CCN1CCN(C(=O)N[C@@H](C(=O)N[C@@H]2C(=O)N3[C@@H]2SC(C)(C)[C@@H]3C(=O)O)c2ccccc2)C(=O)C1=O [PIPERACILLIN] | 96 µg/mL (≈ 185 µM) | 6 µg/mL | > 256 µg/mL | > 256 µg/mL | 192 µg/mL | > 256 µg/mL | 192 µg/mL (≈ 371 µM) | > 256 µg/mL | – | – | – | – | – | – | – | –
16 | CO/N=C(\C(=O)N[C@@H]1C(=O)N2C(C(=O)O)=C(COC(N)=O)CS[C@H]12)c1ccco1 [CEFUROXIME] | > 256 µg/mL | 48 µg/mL | > 256 µg/mL | > 256 µg/mL | > 256 µg/mL | > 256 µg/mL | > 256 µg/mL | > 256 µg/mL | – | – | – | – | – | – | – | –
17 | CN(C)[C@@H]1C(O)=C(C(N)=O)C(=O)[C@@]2(O)C(O)=C3C(=O)c4c(O)cccc4[C@@](C)(O)[C@H]3C[C@@H]12 [TETRACYCLINE] | 192 µg/mL (≈ 432 µM) | 1.5 µg/mL | > 256 µg/mL | 64 µg/mL (≈ 144 µM) | 64 µg/mL | > 256 µg/mL | 64 µg/mL (≈ 144 µM) | > 256 µg/mL | – | – | – | – | – | – | – | –
18 | NCC[C@H](O)C(=O)N[C@@H]1C[C@H](N)[C@@H](O[C@H]2O[C@H](CN)[C@@H](O)[C@H](O)[C@H]2O)[C@H](O)[C@H]1O[C@H]1O[C@H](CO)[C@@H](O)[C@H](N)[C@H]1O [AMIKACIN] | 1 µg/mL (≈ 1.71 µM) | 0.125 µg/mL | 2 µg/mL (≈ 3.42 µM) | 0.5 µg/mL (≈ 0.854 µM) | 1.5 µg/mL | 2 µg/mL (≈ 3.42 µM) | 0.5 µg/mL (≈ 0.854 µM) | 2 µg/mL (≈ 3.42 µM) | – | – | – | – | – | – | – | –
19 | CO[C@@]1(NC(=O)Cc2cccs2)C(=O)N2C(C(=O)O)=C(COC(N)=O)CS[C@@H]21 [CEFOXITIN] | > 256 µg/mL | > 256 µg/mL | > 256 µg/mL | > 256 µg/mL | > 256 µg/mL | > 256 µg/mL | > 256 µg/mL | > 256 µg/mL | – | – | – | – | – | – | – | –
